In ChEMBL document CHEMBL1255494, “In vivo comparison of the pharmacodynamic targets for echinocandin drugs against Candida species” (Antimicrob Agents Chemother, 2010):
In brackets after ≈: the same amount, converted by molar mass.

Experiments:
Nakaseomyces glabratus [1] = assay: Antifungal activity against Candida glabrata 33616 after 24 hrs; format: functional; conditions: Nakaseomyces glabratus, 33616, 24 h
In short: (§1)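 MICs by CLSI M27-A3 broth dilution in RPMI 1640, inoculum 0.5 × 10³ to 2.5 × 10³ cells/ml, 35°C. Read visually at 24 h as the lowest concentration giving ≥50% growth reduction versus control. Run on three occasions in duplicate and reported as the mean. C. krusei ATCC 6258 and C. parapsilosis ATCC 22019 served as QC strains.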

Candida parapsilosis [2] = assay: Antifungal activity against Candida parapsilosis 20562.03 after 24 hrs; format: functional; conditions: Lodderomyces parapsilosis, 20562.03, 24 h; in short: as §1
Nakaseomyces glabratus [3] = assay: Antifungal activity against Candida glabrata 32930 after 24 hrs; format: functional; conditions: Nakaseomyces glabratus, 32930, 24 h
In short: (§2)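 Broth microdilution per CLSI M27-A3 in RPMI 1640; inoculum 0.5 × 10³ to 2.5 × 10³ cells/ml, 35°C. […] Three separate occasions in duplicate, mean reported; C. krusei ATCC 6258 and C. parapsilosis ATCC 22019 as daily QC.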

Candida parapsilosis [4] = assay: Fungistatic activity against Candida parapsilosis infected in neutropenic ICR Swiss mouse after 24 hrs; format: functional
In short: (§3)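 Female ICR Swiss mice, neutropenic via cyclophosphamide s.c. (150 mg/kg day −4, 100 mg/kg day −1 and day +2), infected by tail-vein injection of clinical isolates 2 h before therapy. Intraperitoneal dosing every 24 h for 4 days, 4–6 dose levels from 0.078 to 160 mg/kg, 3 mice per regimen. Kidney CFU counted at 96 h. Sigmoid dose-effect fit gives static dose and 1 log kill dose relative to burden at start of therapy.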

[5] = Cmax in Candida albicans infected neutropenic ICR Swiss mouse at 80 mg/kg, ip; format: ADME, organism-based; design: dose 80 mg/kg, route intraperitoneal; conditions: ICR Swiss, in vivo
In short: (§4)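 Neutropenic female ICR Swiss mice (cyclophosphamide sc at 150 mg/kg on day −4, 100 mg/kg on day −1 and day +2) infected iv via tail vein with Candida; single ip doses of 5, 20 or 80 mg/kg. Serum drawn from 3 mice per time point at eight time points and assayed by microbiologic assay (C. albicans K1) or […]. Noncompartmental analysis; AUC by trapezoidal rule.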

Candida parapsilosis [6] = assay: Antifungal activity against Candida parapsilosis 20477.048 after 24 hrs; format: functional; conditions: Lodderomyces parapsilosis, 20477.048, 24 h; in short: as §1
[7] = AUC (0 to 24 hrs) in Candida albicans infected neutropenic ICR Swiss mouse at 5 mg/kg, ip; format: ADME, organism-based; design: time < 24 hr, dose 5 mg/kg, route intraperitoneal; conditions: plasma; in short: as §4
Nakaseomyces glabratus [8] = assay: Antifungal activity against Candida glabrata infected in neutropenic ICR Swiss mouse assessed log reduction in bacterial count […]; format: functional; in short: as §3
Candida albicans [9] = assay: Antifungal activity against Candida albicans infected in ICR Swiss mouse assessed as log reduction in bacterial count […]; format: functional; in short: as §3
Nakaseomyces glabratus [10] = assay: Antifungal activity against Candida glabrata 513 after 24 hrs; format: functional; conditions: Nakaseomyces glabratus, 513, 24 h; in short: as §2
[11] = AUC (0 to 24 hrs) in Candida albicans infected neutropenic ICR Swiss mouse at 20 mg/kg, ip; format: ADME, organism-based; design: time < 24 hr, dose 20 mg/kg, route intraperitoneal; conditions: plasma; in short: as §4
Candida parapsilosis [12] = assay: Antifungal activity against Candida parapsilosis 20423.072 after 24 hrs; format: functional; conditions: Lodderomyces parapsilosis, 20423.072, 24 h; in short: as §1
Candida parapsilosis [13] = assay: Antifungal activity against Candida parapsilosis 20557.012 after 24 hrs; format: functional; conditions: Lodderomyces parapsilosis, 20557.012, 24 h; in short: as §1
Nakaseomyces glabratus [14] = assay: Antifungal activity against Candida glabrata infected in ICR Swiss mouse; format: functional; in short: as §3
Candida albicans [15] = assay: Antifungal activity against Candida albicans 580 after 24 hrs; format: functional; conditions: Candida albicans, 580, 24 h; in short: as §2
Candida albicans [16] = assay: Antifungal activity against Candida albicans 98-17 after 24 hrs; format: functional; conditions: 98-17, 24 h; in short: as §1
[17] = Cmax in Candida albicans infected neutropenic ICR Swiss mouse at 5 mg/kg, ip; format: ADME, organism-based; design: dose 5 mg/kg, route intraperitoneal; conditions: ICR Swiss, in vivo; in short: as §4
Nakaseomyces glabratus [18] = assay: Antifungal activity against Candida glabrata 33609 after 24 hrs; format: functional; conditions: Nakaseomyces glabratus, 33609, 24 h; in short: as §2
Candida orthopsilosis = assay: Antifungal activity against Candida orthopsilosis 20577.055 after 24 hrs; format: functional; conditions: Lodderomyces orthopsilosis, 20577.055, 24 h; in short: as §1
Candida albicans [19] = assay: Antifungal activity against Candida albicans 570 after 24 hrs; format: functional; conditions: Candida albicans, 570, 24 h; in short: as §1
Nakaseomyces glabratus [20] = assay: Antifungal activity against Candida glabrata 5376 after 24 hrs; format: functional; conditions: Nakaseomyces glabratus, 5376, 24 h; in short: as §2
[21] = Cmax in Candida albicans infected neutropenic ICR Swiss mouse at 20 mg/kg, ip; format: ADME, organism-based; design: dose 20 mg/kg, route intraperitoneal; conditions: ICR Swiss, in vivo; in short: as §4
Nakaseomyces glabratus [22] = assay: Antifungal activity against Candida glabrata 5592 after 24 hrs; format: functional; conditions: Nakaseomyces glabratus, 5592, 24 h; in short: as §2
Candida parapsilosis [23] = assay: Antifungal activity against Candida parapsilosis 20511.092 after 24 hrs; format: functional; conditions: Lodderomyces parapsilosis, 20511.092, 24 h; in short: as §1
Candida albicans [24] = assay: Antifungal activity against Candida albicans 98-234 after 24 hrs; format: functional; conditions: 98-234, 24 h; in short: as §1
Nakaseomyces glabratus [25] = assay: Fungistatic activity against Candida glabrata infected in neutropenic ICR Swiss mouse after 24 hrs; format: functional; in short: as §3
Candida parapsilosis [26] = assay: Antifungal activity against Candida parapsilosis 20423.078 after 24 hrs; format: functional; conditions: Lodderomyces parapsilosis, 20423.078, 24 h; in short: as §1
Candida parapsilosis [27] = assay: Antifungal activity against Candida parapsilosis 20489.085 after 24 hrs; format: functional; conditions: Lodderomyces parapsilosis, 20489.085, 24 h; in short: as §2
Candida parapsilosis [28] = assay: Antifungal activity against Candida parapsilosis 20435.057 after 24 hrs; format: functional; conditions: Lodderomyces parapsilosis, 20435.057, 24 h; in short: as §1
Candida parapsilosis [29] = assay: Antifungal activity against Candida parapsilosis 20385.079 after 24 hrs; format: functional; conditions: Lodderomyces parapsilosis, 20385.079, 24 h; in short: as §1
Candida parapsilosis [30] = assay: Antifungal activity against Candida parapsilosis infected in ICR Swiss mouse; format: functional; in short: as §3
Candida parapsilosis [31] = assay: Antifungal activity against Candida parapsilosis 20450.096 after 24 hrs; format: functional; conditions: Lodderomyces parapsilosis, 20450.096, 24 h; in short: as §1
Nakaseomyces glabratus [32] = assay: Antifungal activity against Candida glabrata 34341 after 24 hrs; format: functional; conditions: Nakaseomyces glabratus, 34341, 24 h; in short: as §1
Candida albicans [33] = assay: Antifungal activity against Candida albicans K1 after 24 hrs; format: functional; conditions: K1, 24 h; in short: as §2
Candida parapsilosis [34] = assay: Antifungal activity against Candida parapsilosis 20553.009 after 24 hrs; format: functional; conditions: Lodderomyces parapsilosis, 20553.009, 24 h; in short: as §1
Candida albicans [35] = assay: Fungistatic activity against Candida albicans infected in neutropenic ICR Swiss mouse after 24 hrs; format: functional; in short: as §3
Nakaseomyces glabratus [36] = assay: Antifungal activity against Candida glabrata 35315 after 24 hrs; format: functional; conditions: Nakaseomyces glabratus, 35315, 24 h; in short: as §1
Candida parapsilosis [37] = assay: Antifungal activity against Candida parapsilosis infected in ICR Swiss mouse assessed log reduction in bacterial count […]; format: functional; in short: as §3
Mus musculus = assay: Protein binding in Candida albicans infected neutropenic ICR Swiss mouse at 80 mg/kg, ip; format: ADME, organism-based; design: dose 80 mg/kg, route intraperitoneal; conditions: in vivo
Candida parapsilosis [38] = assay: Antifungal activity against Candida parapsilosis 20519.069 after 24 hrs; format: functional; conditions: Lodderomyces parapsilosis, 20519.069, 24 h; in short: as §1
[39] = AUC (0 to 24 hrs) in Candida albicans infected neutropenic ICR Swiss mouse at 80 mg/kg, ip; format: ADME, organism-based; design: time < 24 hr, dose 80 mg/kg, route intraperitoneal; conditions: plasma; in short: as §4
Candida albicans [40] = assay: Antifungal activity against Candida albicans 98-210 after 24 hrs; format: functional; conditions: 98-210, 24 h; in short: as §2
Candida albicans [41] = assay: Antifungal activity against Candida albicans infected in ICR Swiss mouse; format: functional; in short: as §3
Candida parapsilosis [42] = assay: Antifungal activity against Candida parapsilosis 20477.078 after 24 hrs; format: functional; conditions: Lodderomyces parapsilosis, 20477.078, 24 h; in short: as §1
Candida metapsilosis = assay: Antifungal activity against Candida metapsilosis 20463.02 after 24 hrs; format: functional; conditions: Lodderomyces metapsilosis, 20463.02, 24 h; in short: as §1

With `CC[C@H](C)C[C@H](C)CCCCCCCCC(=O)N[C@H]1C[C@@H](O)[C@@H](NCCN)NC(=O)[C@@H]2[C@@H](O)CCN2C(=O)[C@H]([C@H](O)CCN)NC(=O)[C@H]([C@H](O)[C@@H](O)c2ccc(O)cc2)NC(=O)[C@@H]2C[C@@H](O)CN2C(=O)[C@H]([C@@H](C)O)NC1=O` [CASPOFUNGIN] the MIC (Nakaseomyces glabratus [1]) was 0.25 µg/mL (≈ 0.229 µM), the MIC (Candida parapsilosis [2]) was 0.25 µg/mL (≈ 0.229 µM) and the MIC (Nakaseomyces glabratus [3]) was 0.03 µg/mL (≈ 0.0274 µM). For the same compound, the Activity (Candida parapsilosis [4]) was 3.56 mg/kg, the Cmax [5] was 58000 ng/mL and the MIC (Candida parapsilosis [6]) was 4 µg/mL (≈ 3.66 µM). The AUC(0-t) at 24 h [7] was 164 µg·h/mL, the Activity (Nakaseomyces glabratus [8]) was 1.16 mg/kg and the Activity (Candida albicans [9]) was 2.91 mg/kg. The MIC (Nakaseomyces glabratus [10]) was 0.03 µg/mL (≈ 0.0274 µM), the AUC(0-t) at 24 h [11] was 345 µg·h/mL and the MIC (Candida parapsilosis [12]) was 0.12 µg/mL (≈ 0.11 µM). The MIC (Candida parapsilosis [13]) was 0.12 µg/mL (≈ 0.11 µM), the Emax (Nakaseomyces glabratus [14]) was 7 log10 CFU/kidneys and the ED50 (Nakaseomyces glabratus [14]; Nakaseomyces glabratus) was 6.9 mg/kg. It also gave an MIC (Candida albicans [15]) of 0.03 µg/mL (≈ 0.0274 µM), an MIC (Candida albicans [16]) of 0.12 µg/mL (≈ 0.11 µM) and a Cmax [17] of 18000 ng/mL. The MIC (Nakaseomyces glabratus [18]) was 0.03 µg/mL (≈ 0.0274 µM), the MIC (Candida orthopsilosis) was 0.06 µg/mL (≈ 0.0549 µM) and the MIC (Candida albicans [19]) was 0.12 µg/mL (≈ 0.11 µM). It also gave an MIC (Nakaseomyces glabratus [20]) of 0.03 µg/mL (≈ 0.0274 µM), a Cmax [21] of 26000 ng/mL and an MIC (Nakaseomyces glabratus [22]) of 0.03 µg/mL (≈ 0.0274 µM). For the same compound, the MIC (Candida parapsilosis [23]) was 0.06 µg/mL (≈ 0.0549 µM), the MIC (Candida albicans [24]) was 0.03 µg/mL (≈ 0.0274 µM) and the Activity (Nakaseomyces glabratus [25]) was 0.33 mg/kg. It also gave an MIC (Candida parapsilosis [26]) of 0.25 µg/mL (≈ 0.229 µM), an MIC (Candida parapsilosis [27]) of 0.25 µg/mL (≈ 0.229 µM) and an MIC (Candida parapsilosis [28]) of 0.06 µg/mL (≈ 0.0549 µM). It also gave an MIC (Candida parapsilosis [29]) of 0.5 µg/mL (≈ 0.457 µM), an Emax (Candida parapsilosis [30]) of 5.5 log10 CFU/kidneys and an ED50 (Candida parapsilosis [30]; Lodderomyces parapsilosis) of 10.4 mg/kg. The MIC (Candida parapsilosis [31]) was 0.5 µg/mL (≈ 0.457 µM), the MIC (Nakaseomyces glabratus [32]) was 0.25 µg/mL (≈ 0.229 µM) and the MIC (Candida albicans [33]) was 0.03 µg/mL (≈ 0.0274 µM). The MIC (Candida parapsilosis [34]) was 1 µg/mL (≈ 0.915 µM), the Activity (Candida albicans [35]) was 0.72 mg/kg and the MIC (Nakaseomyces glabratus [36]) was 0.12 µg/mL (≈ 0.11 µM). It also gave an Activity (Candida parapsilosis [37]) of 9.84 mg/kg, an Activity (Mus musculus) of 97% and an MIC (Candida parapsilosis [38]) of 1 µg/mL (≈ 0.915 µM). The AUC(0-t) at 24 h [39] was 667 µg·h/mL, the MIC (Candida albicans [40]) was 0.02 µg/mL (≈ 0.0183 µM) and the Emax (Candida albicans [41]) was 4.1 log10 CFU/kidneys. It also gave an ED50 (Candida albicans [41]; Candida albicans) of 8 mg/kg, an MIC (Candida parapsilosis [42]) of 0.5 µg/mL (≈ 0.457 µM) and an MIC (Candida metapsilosis) of 0.06 µg/mL (≈ 0.0549 µM).
